Experimental data taken from ChEMBL document CHEMBL1671641, “1,5-benzodiazepines, a novel class of hepatitis C virus polymerase nonnucleoside inhibitors” (Antimicrob Agents Chemother, 2008).
pEC50, pIC50: −log10 of the molar value.

Key:
[1] = target: T1, DNA polymerase subunit gamma-1 (Homo sapiens) (UniProt P54098); assay: Inhibition of human DNA polymerase gamma at 100 uM
T1 sequence (whole entry): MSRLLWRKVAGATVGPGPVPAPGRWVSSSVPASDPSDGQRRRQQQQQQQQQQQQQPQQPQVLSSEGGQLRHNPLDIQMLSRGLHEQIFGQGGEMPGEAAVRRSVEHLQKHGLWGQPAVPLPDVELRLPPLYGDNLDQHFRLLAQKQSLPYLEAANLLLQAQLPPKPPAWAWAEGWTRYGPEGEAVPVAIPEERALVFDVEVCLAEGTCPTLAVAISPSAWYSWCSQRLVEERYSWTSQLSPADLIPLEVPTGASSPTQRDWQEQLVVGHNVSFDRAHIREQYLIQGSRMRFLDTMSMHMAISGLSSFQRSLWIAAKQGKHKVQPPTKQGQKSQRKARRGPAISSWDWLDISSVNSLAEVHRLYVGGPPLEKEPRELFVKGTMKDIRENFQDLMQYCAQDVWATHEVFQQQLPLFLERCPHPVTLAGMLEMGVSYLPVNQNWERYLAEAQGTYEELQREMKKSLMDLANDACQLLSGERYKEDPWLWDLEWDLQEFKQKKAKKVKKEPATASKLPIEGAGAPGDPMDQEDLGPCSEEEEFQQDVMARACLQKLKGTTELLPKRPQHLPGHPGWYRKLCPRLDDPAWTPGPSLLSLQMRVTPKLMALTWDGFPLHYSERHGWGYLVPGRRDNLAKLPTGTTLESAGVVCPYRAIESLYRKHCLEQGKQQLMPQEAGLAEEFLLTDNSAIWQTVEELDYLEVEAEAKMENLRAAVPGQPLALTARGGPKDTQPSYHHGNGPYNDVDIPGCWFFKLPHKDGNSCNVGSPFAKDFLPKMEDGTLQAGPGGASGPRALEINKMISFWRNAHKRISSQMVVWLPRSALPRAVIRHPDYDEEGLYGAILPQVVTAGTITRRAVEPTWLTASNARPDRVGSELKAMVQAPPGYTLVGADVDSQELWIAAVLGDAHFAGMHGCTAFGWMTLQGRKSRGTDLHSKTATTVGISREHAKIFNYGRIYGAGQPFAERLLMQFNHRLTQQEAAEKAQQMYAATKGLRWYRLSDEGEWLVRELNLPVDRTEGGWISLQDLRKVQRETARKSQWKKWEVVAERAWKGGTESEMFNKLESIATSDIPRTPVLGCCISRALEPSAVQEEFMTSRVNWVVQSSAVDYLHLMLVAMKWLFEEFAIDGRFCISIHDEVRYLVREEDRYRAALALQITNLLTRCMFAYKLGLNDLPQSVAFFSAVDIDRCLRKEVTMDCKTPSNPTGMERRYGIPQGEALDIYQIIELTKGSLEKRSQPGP
Method in brief: (§1)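 Each enzyme–compound pair was tested in duplicate over 0.8 to 100 μM, with 100 μM as the highest dose. Each run included a no-inhibitor control, a solvent dilution (0.016 to 2% DMSO) and the relevant reference inhibitor. Percent inhibition at 100 μM was recorded for polymerase γ.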

[2] = target: Human immunodeficiency virus type 1 reverse transcriptase (Human immunodeficiency virus 1, UniProt Q72547); assay: Inhibition of Human immunodeficiency virus 1 reverse transcriptase expressed in Escherichia coli by scintillation proximity assay
Method in brief: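 N-terminal His6 HIV-1 RT was expressed in E. coli BL21(DE3), induced overnight at 37°C with 0.4 mM IPTG. The homodimer was purified by Ni-NTA and heparin chromatography. Activity was measured by scintillation proximity assay at 2.5 nM enzyme, with efavirenz as reference inhibitor.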

[3] = Cytotoxicity against LTR-Luc transfected human MT4 cells […] after 3 days by ATPLite assay; assay type: cell-based
DNA polymerase beta = DNA polymerase beta (Homo sapiens, UniProt P06746); assay: Inhibition of human DNA polymerase beta; method in brief: as §1
[4] = Cytotoxicity against CMV-Luc transfected human HuH7 cells after 5 days; assay type: cell-based, Huh-7; conditions: CMV-Luc transfected HuH7 cells
[5] = target: T2, DNA polymerase subunit gamma-1 (Homo sapiens, UniProt P54098); assay: Inhibition of human DNA polymerase gamma; method in brief: as §1
T2 sequence (P54098 whole entry): T1 sequence (whole entry)

[6] = target: T3, DNA polymerase alpha catalytic subunit (Homo sapiens, UniProt P09884); assay: Inhibition of human DNA polymerase alpha; method in brief: as §1
T3 sequence (P09884 whole entry): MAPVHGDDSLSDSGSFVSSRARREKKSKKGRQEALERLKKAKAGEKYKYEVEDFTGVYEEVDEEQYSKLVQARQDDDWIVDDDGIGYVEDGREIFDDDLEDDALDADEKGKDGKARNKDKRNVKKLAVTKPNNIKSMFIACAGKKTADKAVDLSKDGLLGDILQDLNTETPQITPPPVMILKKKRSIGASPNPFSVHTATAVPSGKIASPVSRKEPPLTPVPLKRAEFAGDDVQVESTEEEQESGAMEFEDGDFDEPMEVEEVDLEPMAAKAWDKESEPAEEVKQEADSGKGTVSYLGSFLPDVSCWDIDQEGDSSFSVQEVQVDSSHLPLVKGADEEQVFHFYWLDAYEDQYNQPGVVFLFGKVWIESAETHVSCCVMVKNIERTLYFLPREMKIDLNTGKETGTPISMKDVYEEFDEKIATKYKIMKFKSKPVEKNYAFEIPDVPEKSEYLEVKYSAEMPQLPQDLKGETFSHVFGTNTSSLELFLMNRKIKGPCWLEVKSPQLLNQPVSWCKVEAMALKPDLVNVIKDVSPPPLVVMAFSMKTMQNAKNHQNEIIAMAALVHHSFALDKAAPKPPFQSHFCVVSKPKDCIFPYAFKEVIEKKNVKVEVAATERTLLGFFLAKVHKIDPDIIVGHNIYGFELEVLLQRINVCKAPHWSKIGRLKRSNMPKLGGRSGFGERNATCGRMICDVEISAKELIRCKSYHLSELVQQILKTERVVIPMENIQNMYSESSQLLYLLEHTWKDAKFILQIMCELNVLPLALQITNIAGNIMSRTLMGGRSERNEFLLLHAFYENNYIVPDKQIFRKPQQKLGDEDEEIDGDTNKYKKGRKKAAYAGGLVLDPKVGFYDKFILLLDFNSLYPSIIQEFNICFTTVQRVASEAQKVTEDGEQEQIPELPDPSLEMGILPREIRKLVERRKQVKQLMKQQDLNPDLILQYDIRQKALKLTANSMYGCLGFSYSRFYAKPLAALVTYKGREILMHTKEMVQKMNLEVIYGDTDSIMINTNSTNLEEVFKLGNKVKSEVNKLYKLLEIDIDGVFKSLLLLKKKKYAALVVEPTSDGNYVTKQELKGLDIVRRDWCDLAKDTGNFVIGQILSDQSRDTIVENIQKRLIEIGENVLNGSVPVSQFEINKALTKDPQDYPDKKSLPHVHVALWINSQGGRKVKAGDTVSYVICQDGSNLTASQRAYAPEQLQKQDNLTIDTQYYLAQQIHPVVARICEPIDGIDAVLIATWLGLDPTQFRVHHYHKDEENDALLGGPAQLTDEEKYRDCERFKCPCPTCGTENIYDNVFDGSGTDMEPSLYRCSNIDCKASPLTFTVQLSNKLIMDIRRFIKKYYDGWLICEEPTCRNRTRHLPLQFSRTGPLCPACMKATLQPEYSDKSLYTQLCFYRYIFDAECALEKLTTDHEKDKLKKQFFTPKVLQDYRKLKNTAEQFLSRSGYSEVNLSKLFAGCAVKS

[7] = Inhibition of Dengue virus RNA-dependent RNA polymerase; method in brief: as §1
Hepatitis C virus = assay: Antiviral activity against Hepatitis C virus 1b infected in human HuH7 cells assessed as inhibition of viral replication after 3 days by luciferase reporter assay; assay type: functional, organism-based, Hepacivirus hominis, genotype 1b, Huh-7; conditions: Hepatitis C virus, genotype 1b, Huh-7, 72 h
Method in brief: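 HCV 1b subgenomic luciferase reporter replicon (clone ET) cells, 2,500 per well, were exposed to a nine-point 1/4 dilution series for 3 days. Replication was read as luciferase activity. Values are means ± SD from 2 to 23 independent experiments run in quadruplicate.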

- inhibition [1]: 30%
- pIC50 [2]: < 4.49
- pIC50 (DNA polymerase beta): < 4.00
- pIC50 [5]: < 4.00
- pIC50 [6]: < 4.00
- pIC50 [7]: < 4.00
- pEC50 (Hepatitis C virus): < 4.49
Structure (SMILES): CC(=O)N1c2ccccc2NC2=C(C(=O)CC(C)(C)C2)C1c1ccc(Cl)cc1Cl (centres undefined)
- CC50 at 72 h [3]: 32 µM
- CC50 at 120 h [4]: 32 µM
